In ChEMBL document CHEMBL3580637, “Selective Inhibition of Bacterial Topoisomerase I by alkynyl-bisbenzimidazoles” (Medchemcomm, 2014):
Values after ≈ are worked out from the molar mass of the structure shown. Active and inactive are the calls of the source. The rule behind the calls is not given here.

Tests used:
[1] = Inhibition of Escherichia coli DNA topoisomerase-1 using supercoiled pBAD-GFPuv plasmid DNA as substrate assessed as prevention of supercoiled DNA template from relaxation after 15 mins by agarose gel electrophoresis
[2] = molecular target: T1, DNA topoisomerase 1 (Homo sapiens) (UniProt P11387); experiment: Inhibition of human DNA topoisomerase-1 using supercoiled pBAD-GFPuv plasmid DNA as substrate assessed as prevention of supercoiled DNA template from relaxation at 50 uM after 30 mins by agarose gel electrophoresis relative to control
T1 sequence (whole entry): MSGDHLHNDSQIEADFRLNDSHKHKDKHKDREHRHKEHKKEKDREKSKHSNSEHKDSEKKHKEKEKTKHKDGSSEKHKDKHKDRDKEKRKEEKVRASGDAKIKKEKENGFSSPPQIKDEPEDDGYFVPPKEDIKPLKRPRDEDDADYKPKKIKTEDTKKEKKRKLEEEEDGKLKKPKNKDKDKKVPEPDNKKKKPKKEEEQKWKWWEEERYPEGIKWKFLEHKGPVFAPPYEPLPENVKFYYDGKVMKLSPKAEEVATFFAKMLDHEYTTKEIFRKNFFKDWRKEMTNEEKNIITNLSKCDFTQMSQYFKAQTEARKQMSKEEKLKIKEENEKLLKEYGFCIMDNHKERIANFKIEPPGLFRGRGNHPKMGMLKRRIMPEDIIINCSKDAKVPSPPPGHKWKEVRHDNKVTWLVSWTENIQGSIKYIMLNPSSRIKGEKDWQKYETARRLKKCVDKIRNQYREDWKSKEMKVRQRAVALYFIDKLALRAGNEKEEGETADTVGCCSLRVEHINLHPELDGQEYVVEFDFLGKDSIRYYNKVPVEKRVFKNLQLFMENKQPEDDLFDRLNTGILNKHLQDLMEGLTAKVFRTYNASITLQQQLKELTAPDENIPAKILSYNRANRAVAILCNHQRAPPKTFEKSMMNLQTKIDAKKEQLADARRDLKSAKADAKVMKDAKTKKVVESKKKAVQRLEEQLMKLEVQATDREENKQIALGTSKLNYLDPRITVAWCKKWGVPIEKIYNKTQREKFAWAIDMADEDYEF
In short: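 Human topoisomerase I (2 units) was incubated with 250 ng supercoiled pBAD-GFPuv in 20 mM Tris-HCl pH 7.9, 50 mM KAc, 10 mM Mg(Ac)2, 1 mM DTT and 1 µg/ml BSA, with compound at 10 or 50 µM, for 30 min at 37 °C. After a phenol stop, DNA was resolved on 1% agarose without chloroquine beside a relaxed plasmid marker and stained with ethidium bromide.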

[3] = molecular target: T2, DNA gyrase (Escherichia coli) (UniProt P0AES6+P0AES4); experiment: Inhibition of Escherichia coli DNA gyrase using relaxed pBAD-GFPuv plasmid DNA as substrate at 1 to 50 uM after 30 mins by agarose gel electrophoresis; format: protein-complex assay
[4] = Binding affinity to dA60.dT60 DNA (unknown origin) assessed as change in melting temperature at 10 uM by UV-Vis spectrophotometric analysis
In short: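 Preformed dA60·dT60 duplex (equimolar strands heated 95 °C 15 min in 10 mM sodium cacodylate, 0.1 mM EDTA, 100 mM NaCl, pH 7.0, slowly cooled) at 1 µM duplex with 10 µM ligand (diluted from DMSO stock). Absorbance melting in 1 cm quartz cells, heating 0.2 °C/min, data every 1.0 °C; Tm shift versus ligand-free duplex.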

[5] = system: Calf thymus DNA; experiment: Binding affinity to calf thymus DNA assessed as change in melting temperature relative to control; format: nucleic-acid assay; settings: Bos taurus
[6] = system: DU-145; experiment: Cytotoxicity against human DU145 cells after 48 hrs by sulforhodamine B assay; format: cell-based; settings: DU-145, 48 h
In short: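 DU145 cells were seeded and allowed 24 h to resume growth at 37 °C, 5% CO2. They were treated in triplicate at final 20, 10, 5, 2.5, 1.25, 0.625 and 0.0625 µM for 48 h, alongside untreated and media-only wells. Cells were fixed with cold TCA (16% final) and stained with sulforhodamine B in 1% acetic acid. Bound dye was solubilized in 10 mM Tris base and read at 560 nm to give IC50.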

[7] = system: Staphylococcus aureus; experiment: Antibacterial activity against Staphylococcus aureus ATCC 29213 after 24 hrs by microbroth dilution method; format: functional; settings: ATCC 29213, 24 h
In short: (§1)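 Organisms were grown to log phase in Mueller-Hinton broth at 37 °C with shaking. They were pelleted, resuspended in 0.85% saline to OD625 0.1, and dispensed at a final 5×10^5 CFU/mL per CLSI microbroth dilution. Plates were run in triplicate and incubated 24 h at 37 °C, then OD625 was read. MIC was the lowest concentration giving complete growth inhibition versus untreated controls.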

[8] = system: Staphylococcus aureus; experiment: Antibacterial activity against Staphylococcus aureus ATCC 33591 after 24 hrs by microbroth dilution method; format: functional; settings: ATCC 33591, 24 h; in short: as §1
[9] = system: Escherichia coli; experiment: Antibacterial activity against Escherichia coli ATCC 25922 after 24 hrs by microbroth dilution method; format: functional; settings: ATCC 25922, 24 h; in short: as §1
[10] = system: Pseudomonas aeruginosa; experiment: Antibacterial activity against Pseudomonas aeruginosa ATCC 27853 after 24 hrs by microbroth dilution method; format: functional; settings: ATCC 27853, 24 h; in short: as §1
[11] = system: Escherichia coli; experiment: Antibacterial activity against Escherichia coli K-12 after 24 hrs by microbroth dilution method; format: functional; settings: K-12, 24 h; in short: as §1
[12] = system: Enterococcus faecalis; experiment: Antibacterial activity against Enterococcus faecalis ATCC 29212 after 24 hrs by microbroth dilution method; format: functional; settings: ATCC 29212, 24 h; in short: as §1
[13] = molecular target: T3, DNA topoisomerase 1 (Homo sapiens, UniProt P11387); experiment: Inhibition of human DNA topoisomerase-1 using supercoiled pBAD-GFPuv plasmid DNA as substrate assessed as prevention of supercoiled DNA template from relaxation after 30 mins by agarose gel electrophoresis
T3 sequence (P11387 whole entry): T1 sequence (whole entry)
In short: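 Compound at 5–50 µM final; 30 min at 37 °C, phenol stop. Read on 1% agarose/TAE gel with ethidium stain. IC50 = concentration at 50% (−) supercoiled DNA by densitometry; mean of ≥3 determinations.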

[14] = molecular target: T2, DNA gyrase (Escherichia coli); experiment: Inhibition of Escherichia coli DNA gyrase using relaxed pBAD-GFPuv plasmid DNA as substrate at 1 to 10 uM after 30 mins by agarose gel electrophoresis; format: protein-complex assay
[15] = Inhibition of Escherichia coli DNA topoisomerase-1 using supercoiled pBAD/Thio plasmid DNA as substrate assessed as prevention of supercoiled DNA from relaxation after 30 mins by agarose gel electrophoresis
[16] = molecular target: DNA topoisomerase 2-alpha (Homo sapiens, UniProt P11388); experiment: Inhibition of human DNA topoisomerase-2 using supercoiled pBAD-GFPuv plasmid DNA as substrate assessed as prevention of supercoiled DNA template from relaxation after 30 mins by agarose gel electrophoresis
In short: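 Compound at 5–50 µM final; 30 min at 37 °C, phenol stop. Read on 1% agarose/TAE gel with ethidium stain. IC50 = concentration at 50% (−) supercoiled DNA by band intensity; mean of ≥3 determinations.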

Sequence of DNA topoisomerase 2-alpha (P11388 whole entry): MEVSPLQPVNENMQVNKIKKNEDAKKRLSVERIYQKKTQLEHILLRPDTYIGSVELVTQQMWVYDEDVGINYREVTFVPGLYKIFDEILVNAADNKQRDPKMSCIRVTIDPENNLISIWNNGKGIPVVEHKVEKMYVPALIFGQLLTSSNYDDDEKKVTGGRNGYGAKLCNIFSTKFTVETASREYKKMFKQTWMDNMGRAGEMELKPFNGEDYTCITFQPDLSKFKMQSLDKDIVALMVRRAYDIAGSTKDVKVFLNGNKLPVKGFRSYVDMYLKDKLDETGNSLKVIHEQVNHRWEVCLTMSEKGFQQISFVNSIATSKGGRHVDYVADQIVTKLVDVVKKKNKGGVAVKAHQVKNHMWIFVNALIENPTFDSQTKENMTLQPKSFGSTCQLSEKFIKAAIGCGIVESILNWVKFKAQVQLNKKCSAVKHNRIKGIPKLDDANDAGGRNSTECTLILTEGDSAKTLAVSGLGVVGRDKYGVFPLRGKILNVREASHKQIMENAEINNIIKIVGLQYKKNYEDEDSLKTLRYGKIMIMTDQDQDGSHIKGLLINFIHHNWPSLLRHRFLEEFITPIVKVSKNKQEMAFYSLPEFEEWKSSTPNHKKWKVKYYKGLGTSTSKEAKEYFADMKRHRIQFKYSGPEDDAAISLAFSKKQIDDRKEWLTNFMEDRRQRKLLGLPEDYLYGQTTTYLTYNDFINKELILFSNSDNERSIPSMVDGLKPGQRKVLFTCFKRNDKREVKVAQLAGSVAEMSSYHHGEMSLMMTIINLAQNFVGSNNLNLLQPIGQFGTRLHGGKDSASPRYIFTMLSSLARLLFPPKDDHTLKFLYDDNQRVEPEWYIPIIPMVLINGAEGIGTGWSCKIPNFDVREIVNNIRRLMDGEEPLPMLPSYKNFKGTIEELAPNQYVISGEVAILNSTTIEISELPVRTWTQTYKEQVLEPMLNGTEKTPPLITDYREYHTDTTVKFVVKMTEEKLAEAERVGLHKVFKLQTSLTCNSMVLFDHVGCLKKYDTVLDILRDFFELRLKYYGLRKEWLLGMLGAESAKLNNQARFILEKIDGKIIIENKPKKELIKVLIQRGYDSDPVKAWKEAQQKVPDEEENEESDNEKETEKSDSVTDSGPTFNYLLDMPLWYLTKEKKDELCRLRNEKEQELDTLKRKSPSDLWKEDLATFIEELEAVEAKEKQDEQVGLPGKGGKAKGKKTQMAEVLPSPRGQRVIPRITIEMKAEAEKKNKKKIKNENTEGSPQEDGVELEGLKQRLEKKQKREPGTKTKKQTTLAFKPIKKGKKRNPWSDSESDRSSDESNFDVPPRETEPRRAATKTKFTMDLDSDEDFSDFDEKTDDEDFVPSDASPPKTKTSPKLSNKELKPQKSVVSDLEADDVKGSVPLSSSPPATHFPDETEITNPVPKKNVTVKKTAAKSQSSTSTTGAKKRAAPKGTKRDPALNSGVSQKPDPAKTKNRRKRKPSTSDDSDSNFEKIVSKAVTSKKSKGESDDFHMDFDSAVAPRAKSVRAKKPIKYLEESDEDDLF

| SMILES | IC50 [1] [µM] | inhibition [2] [%] | inhibition [3] | ΔTm [4] [°C] | ΔTm [5] [°C] | IC50 [6] [µM] | MIC [7] [µg/mL] | MIC [8] [µg/mL] | MIC [9] [µg/mL] | MIC [10] [µg/mL] | MIC [11] [µg/mL] | MIC [12] [µg/mL] | IC50 [13] [µM] | inhibition [14] | IC50 [15] [µM] | IC50 [16] [µM] |
| --- | --- | --- | --- | --- | --- | --- | --- | --- | --- | --- | --- | --- | --- | --- | --- | --- |
| C#CCCCCOc1ccc(-c2nc3ccc(-c4nc5ccc(N6CCN(C)CC6)cc5[nH]4)cc3[nH]2)cc1 | 4.57 | 5 | inactive | 20.9 | 1 | 2.12 | 2 (≈ 3.96 µM) | 2 (≈ 3.96 µM) | 8 (≈ 15.9 µM) | 16 (≈ 31.7 µM) | 8 (≈ 15.9 µM) | 4 (≈ 7.93 µM) |  |  |  |  |
| C#CCOCCCCOc1ccc(-c2nc3ccc(-c4nc5ccc(N6CCN(C)CC6)cc5[nH]4)cc3[nH]2)cc1 | 6.63 | 5 | inactive | 23.4 | 1 |  | 2 (≈ 3.74 µM) | 2 (≈ 3.74 µM) | 8 (≈ 15 µM) | 16 (≈ 29.9 µM) | 8 (≈ 15 µM) |  |  |  |  |  |
| CCOc1ccc(-c2nc3cc(-c4nc5cc(N6CCN(C)CC6)ccc5[nH]4)ccc3[nH]2)cc1 | 29.8 |  |  | 24.1 |  | 4.25 | 2 (≈ 4.42 µM) | 2 (≈ 4.42 µM) | 8 (≈ 17.7 µM) |  |  | 16 (≈ 35.4 µM) | > 50 |  |  |  |
| C#CCOc1ccc(-c2nc3ccc(-c4nc5ccc(N6CCN(C)CC6)cc5[nH]4)cc3[nH]2)cc1 | 5.5 | 70 |  | 22.9 | 1 |  | 2 (≈ 4.32 µM) | 2 (≈ 4.32 µM) | 8 (≈ 17.3 µM) |  | 8 (≈ 17.3 µM) | 16 (≈ 34.6 µM) |  | inactive |  |  |
| C#CCCCCCCCCCOc1ccc(-c2nc3ccc(-c4nc5ccc(N6CCN(C)CC6)cc5[nH]4)cc3[nH]2)cc1 | 2.47 | 5 | inactive | 8 | 1 | > 10 |  |  |  |  | 8 (≈ 13.9 µM) | 16 (≈ 27.8 µM) |  |  |  |  |
| COc1ccc(-c2nc3cc(-c4nc5cc(N6CCN(C)CC6)ccc5[nH]4)ccc3[nH]2)cc1OC |  |  |  |  |  |  |  |  |  |  |  |  |  |  | 3.8 |  |
| CN1CCN(c2ccc3[nH]c(-c4ccc5[nH]c(-c6ccc(O)cc6)nc5c4)nc3c2)CC1 [HOECHST 33258] | 19.5 |  | inactive | 24.6 |  |  | ≥ 32 | 16 (≈ 37.7 µM) |  |  |  | 16 (≈ 37.7 µM) | 22.9 |  |  | 28.9 |
